According to ChEMBL document CHEMBL1140795, “Antimicrobial activities of the bromophenols from the red alga Odonthalia corymbifera and some synthetic derivatives” (2008):
≈ marks a conversion by molar mass, not a printed value.

Experiments:
Micrococcus luteus = assay: Antibacterial activity against Micrococcus luteus IFC 12708 after 24 hrs; type: functional
Summary of the method: (§1)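 Bacteria were grown overnight in LB broth at 37 °C, harvested by centrifugation and washed twice with sterile water. Test compounds were dissolved as DMSO stocks and serially diluted twofold in Standard method broth. Wells received broth containing about 10⁵ cfu/ml of bacteria and were incubated 24 h at 37 °C. The MIC was recorded.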

Salmonella typhimurium = assay: Antibacterial activity against Salmonella Typhimurium ATCC 14028 after 24 hrs; type: functional, Salmonella enterica subsp. enterica serovar Typhimurium; details: Salmonella enterica, ATCC 14028, 24 h; summary of the method: as §1
Bacillus subtilis = assay: Antibacterial activity against Bacillus subtilis ATCC 6633 after 24 hrs; type: functional; details: ATCC 6633, 24 h; summary of the method: as §1
Candida albicans = assay: Antifungal activity against Candida albicans ATCC 10231 after 48 to 72 hrs; type: functional
Summary of the method: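 C. albicans ATCC 10231 was grown 48 h at 28 °C in YPD broth (1% yeast extract, 2% peptone, 2% dextrose), centrifuged and washed twice with sterile water. Compounds were dissolved in DMSO and serially diluted twofold in potato dextrose broth. Wells received broth containing about 10³ cells/ml and were incubated 48–72 h at 28 °C. The MIC was recorded.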

Proteus vulgaris = assay: Antibacterial activity against Proteus vulgaris ATCC 3851 after 24 hrs; type: functional; details: ATCC 3851, 24 h; summary of the method: as §1
Staphylococcus aureus = assay: Antibacterial activity against Staphylococcus aureus ATCC 6538p after 24 hrs; type: functional; summary of the method: as §1
Trichophyton benhamiae = assay: Antifungal activity against Trichophyton mentagrophytes IFO 40996 after 48 to 72 hrs; type: functional, Arthroderma benhamiae
Summary of the method: (§2)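 Filamentous fungi were grown on potato dextrose agar for 2 weeks at 28 °C. Spores were washed three times in sterile water and resuspended at 10⁵ spores/ml. Compounds were dissolved in DMSO and serially diluted twofold in potato dextrose broth. Wells received broth containing about 10⁴ cells/ml and were incubated 48–72 h at 28 °C. The MIC was recorded.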

Escherichia coli = assay: Antibacterial activity against Escherichia coli ATCC 25922 after 24 hrs; type: functional; details: ATCC 25922, 24 h; summary of the method: as §1
Trichophyton rubrum = assay: Antifungal activity against Trichophyton rubrum IFO 9185 after 48 to 72 hrs; type: functional; summary of the method: as §2
Aspergillus fumigatus = assay: Antifungal activity against Aspergillus fumigatus HIC6094 after 48 to 72 hrs; type: functional; summary of the method: as §2

SMILES	MIC (Micrococcus luteus) [µg/mL]	MIC (Salmonella typhimurium) [µg/mL]	MIC (Bacillus subtilis) [µg/mL]	MIC (Candida albicans) [µg/mL]	MIC (Proteus vulgaris) [µg/mL]	MIC (Staphylococcus aureus) [µg/mL]	MIC (Trichophyton benhamiae) [µg/mL]	MIC (Escherichia coli) [µg/mL]	MIC (Trichophyton rubrum) [µg/mL]	MIC (Aspergillus fumigatus) [µg/mL]
COCc1cc(O)c(O)c(Br)c1Cc1cc(O)c(O)c(Br)c1Br	25 (≈ 48.7 µM)	25 (≈ 48.7 µM)	25 (≈ 48.7 µM)	25 (≈ 48.7 µM)	25 (≈ 48.7 µM)	25 (≈ 48.7 µM)	25 (≈ 48.7 µM)	> 100	25 (≈ 48.7 µM)	25 (≈ 48.7 µM)
OCc1cc(O)c(O)cc1Cc1ccc(O)c(O)c1	> 100	> 100	> 100	> 100	> 100	> 100	> 100	> 100	> 100	> 100
Oc1c(Br)cc(Cc2cc(Br)c(O)c(Br)c2O)c(O)c1Br	> 100	> 100	> 100	> 100	> 100	> 100	> 100	> 100	> 100	> 100
Oc1ccc(Br)cc1Cc1cc(Br)ccc1O	1.56 (≈ 4.36 µM)	3.12 (≈ 8.71 µM)	3.12 (≈ 8.71 µM)	> 100	3.12 (≈ 8.71 µM)	3.12 (≈ 8.71 µM)	> 100	> 100	> 100	> 100
Oc1c(Br)cc(Br)cc1Cc1cc(Br)cc(Br)c1O	1.56 (≈ 3.02 µM)	3.12 (≈ 6.05 µM)	1.56 (≈ 3.02 µM)	> 100	1.56 (≈ 3.02 µM)	1.56 (≈ 3.02 µM)	> 100	> 100	> 100	> 100
Oc1ccc(Cc2ccc(O)c(Br)c2)cc1Br	12.5 (≈ 34.9 µM)	25 (≈ 69.8 µM)	12.5 (≈ 34.9 µM)	> 100	25 (≈ 69.8 µM)	25 (≈ 69.8 µM)	> 100	> 100	> 100	> 100
Oc1cc(Cc2cc(O)c(O)c(Br)c2Br)c(Br)c(Br)c1O	25 (≈ 45.6 µM)	50 (≈ 91.3 µM)	25 (≈ 45.6 µM)	1.56 (≈ 2.85 µM)	50 (≈ 91.3 µM)	25 (≈ 45.6 µM)	1.56 (≈ 2.85 µM)	> 100	1.56 (≈ 2.85 µM)	0.78 (≈ 1.42 µM)
Oc1ccc(Cc2ccc(O)c(O)c2)cc1O	> 100	> 100	> 100	> 100	> 100	> 100	> 100	> 100	> 100	> 100
OCc1cc(O)c(O)c(Br)c1Cc1cc(O)c(O)c(Br)c1Br	50 (≈ 100 µM)	100 (≈ 200 µM)	100 (≈ 200 µM)	100 (≈ 200 µM)	100 (≈ 200 µM)	50 (≈ 100 µM)	50 (≈ 100 µM)	> 100	50 (≈ 100 µM)	> 100
Oc1c(Br)cc(Cc2cc(Br)c(O)c(Br)c2)cc1Br	> 100	> 100	> 100	> 100	> 100	> 100	> 100	> 100	> 100	> 100
COCc1cc(O)c(O)c(Br)c1Br	> 100	> 100	> 100	100 (≈ 321 µM)	> 100	> 100	12.5 (≈ 40.1 µM)	> 100	12.5 (≈ 40.1 µM)	> 100
Oc1ccc(Cc2cc(Br)c(O)c(Br)c2)cc1Br	6.25 (≈ 14.3 µM)	6.25 (≈ 14.3 µM)	6.25 (≈ 14.3 µM)	> 100	6.25 (≈ 14.3 µM)	12.5 (≈ 28.6 µM)	> 100	> 100	> 100	> 100
Oc1ccccc1Cc1cc(Br)ccc1O	25 (≈ 89.6 µM)	25 (≈ 89.6 µM)	25 (≈ 89.6 µM)	> 100	25 (≈ 89.6 µM)	25 (≈ 89.6 µM)	> 100	> 100	> 100	> 100
NCCc1cc(Br)c(O)c(Br)c1	> 100	> 100	> 100	100 (≈ 339 µM)	> 100	100 (≈ 339 µM)	> 100	> 100	> 100	> 100
C[C@@H]1[C@H](O)[C@@H](C)/C=C/C=C/C=C/C=C/C=C/C=C/C=C/[C@H](O[C@@H]2O[C@H](C)[C@@H](O)[C@H](N)[C@@H]2O)C[C@@H]2O[C@](O)(C[C@@H](O)C[C@@H](O)[C@H](O)CC[C@@H](O)C[C@@H](O)CC(=O)O[C@H]1C)C[C@H](O)[C@H]2C(=O)O [AMPHOTERICIN B]	–	–	–	6.25 (≈ 6.76 µM)	–	–	3.12 (≈ 3.38 µM)	–	3.12 (≈ 3.38 µM)	3.12 (≈ 3.38 µM)
CC1(C)S[C@@H]2[C@H](NC(=O)[C@H](N)c3ccccc3)C(=O)N2[C@H]1C(=O)O [AMPICILLIN]	1.56 (≈ 4.46 µM)	3.12 (≈ 8.93 µM)	1.56 (≈ 4.46 µM)	–	3.12 (≈ 8.93 µM)	1.56 (≈ 4.46 µM)	–	12.5 (≈ 35.8 µM)	–	–
OCc1cc(O)c(O)c(Br)c1Br [LANOSOL]	> 100	> 100	> 100	> 100	> 100	> 100	50 (≈ 168 µM)	> 100	50 (≈ 168 µM)	> 100
